The term logD denotes the decadic logarithm of the distribution of all forms, ionised or not, between an organic phase and buffer at a given pH. The low end stands for lower lipophilicity, the high end for higher lipophilicity. A word on the thermodynamic solubility: it is solubility found after equilibrating the solid with the medium. In general, fraction unbound refers to the share of the substance not bound to proteins or other matrix. What is called inhibition is the percentage by which the read-out fell short of the control. High values mean a response far below the control, low ones a response near the control.

Results on eight molecules are retold here after ChEMBL document CHEMBL4261643, “Reducing the Lipophilicity of Perfluoroalkyl Groups by CF2-F/CF2-Me or CF3/CH3 Exchange” (J Med Chem, 2018).

Data set [1] in a line: Partition coefficient, log D of the compound at pH 7.4 after 30 mins by shake-flask method. Format: physicochemical. The note with it: octanol/water. The essentials:
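Octanol/pH 7.4 buffer shake-flask: compound in buffer plus octanol, shaken 30 min, then centrifuged. The aqueous layer was quantified by LC-UV against the solution before octanol addition to give D7.4. Runs were pools of 10 compounds including three QC compounds (cyclobenzaprine, nicardipine, caffeine).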

Data set [2] can be described thus: Aqueous solubility of the compound in phosphate buffer at pH 7.4 after 24 hrs by shake-flask method. Format: physicochemical. In short, it runs like this:
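Dried compound equilibrated in aqueous phosphate buffer, pH 7.4, for 24 h at 25 °C. The dissolved portion was separated from the remaining solid and quantified by UPLC/MS/MS. QC samples were included in each run.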

Data set [3] is described as follows: Fraction unbound in 10% human plasma after 18 hrs by LC-MS/MS analysis. The format is ADME, cell-free. The essentials:
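Compound from DMSO stock was dialysed against buffer in 10% human plasma on a RED device for 18 h. Plasma and buffer samples were quantified by LC-MS/MS against a 7-point calibration curve in plasma. Samples were generally run in singlicate, in pools of up to 10 compounds. Propranolol, metoprolol and warfarin served as reference compounds in each run.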

Data set [4] is described as follows: Intrinsic clearance in human liver microsomes preincubated in presence of NADPH for 30 mins and measured up to 30 mins by LC-MS/MS analysis. Conditions: read-out: CLH. Format: ADME, microsome. The essentials: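 Compound from DMSO stock was incubated with human liver microsomes plus NADPH at 37 °C. Aliquots taken at 0.7, 5.8, 11.6, 17.2, 22.7 and 30 min were quenched with cold acetonitrile and centrifuged at 4 °C. Substrate loss was measured by LC-MS/MS, and Clint is given in µL/min/mg. Six isoform-specific P450/FMO marker substrates were included in each run.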
On the technique in general: Liver microsomes are a subcellular fraction often used to study metabolism.

Data set [5] is described as follows: Intrinsic clearance in Han Wistar rat hepatocytes assessed as per million cells preincubated in presence of NADPH for 30 mins and measured up to 120 mins by LC-MS/MS analysis. Format: ADME, cell-based, Hepatocyte. The note with it: read-out: CLH. The essentials: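 Cryopreserved Han Wistar rat hepatocytes at 1x10^6 cells/mL were incubated with compound from DMSO stock at 37 °C. Samples were taken at 0.5, 5, 15, 20, 30, 45, 60, 80, 100 and 120 min and quenched with cold acetonitrile. After centrifugation at 4 °C, substrate disappearance was followed by LC-MS/MS. Clint is expressed in µL/min/10^6 cells.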

The target of a further data set is hERG (KCNH2) (Homo sapiens, UniProt Q12809). Description: Inhibition of human ERG at 10 uM relative to cisapride.
Chain of hERG (KCNH2) (Q12809 whole entry): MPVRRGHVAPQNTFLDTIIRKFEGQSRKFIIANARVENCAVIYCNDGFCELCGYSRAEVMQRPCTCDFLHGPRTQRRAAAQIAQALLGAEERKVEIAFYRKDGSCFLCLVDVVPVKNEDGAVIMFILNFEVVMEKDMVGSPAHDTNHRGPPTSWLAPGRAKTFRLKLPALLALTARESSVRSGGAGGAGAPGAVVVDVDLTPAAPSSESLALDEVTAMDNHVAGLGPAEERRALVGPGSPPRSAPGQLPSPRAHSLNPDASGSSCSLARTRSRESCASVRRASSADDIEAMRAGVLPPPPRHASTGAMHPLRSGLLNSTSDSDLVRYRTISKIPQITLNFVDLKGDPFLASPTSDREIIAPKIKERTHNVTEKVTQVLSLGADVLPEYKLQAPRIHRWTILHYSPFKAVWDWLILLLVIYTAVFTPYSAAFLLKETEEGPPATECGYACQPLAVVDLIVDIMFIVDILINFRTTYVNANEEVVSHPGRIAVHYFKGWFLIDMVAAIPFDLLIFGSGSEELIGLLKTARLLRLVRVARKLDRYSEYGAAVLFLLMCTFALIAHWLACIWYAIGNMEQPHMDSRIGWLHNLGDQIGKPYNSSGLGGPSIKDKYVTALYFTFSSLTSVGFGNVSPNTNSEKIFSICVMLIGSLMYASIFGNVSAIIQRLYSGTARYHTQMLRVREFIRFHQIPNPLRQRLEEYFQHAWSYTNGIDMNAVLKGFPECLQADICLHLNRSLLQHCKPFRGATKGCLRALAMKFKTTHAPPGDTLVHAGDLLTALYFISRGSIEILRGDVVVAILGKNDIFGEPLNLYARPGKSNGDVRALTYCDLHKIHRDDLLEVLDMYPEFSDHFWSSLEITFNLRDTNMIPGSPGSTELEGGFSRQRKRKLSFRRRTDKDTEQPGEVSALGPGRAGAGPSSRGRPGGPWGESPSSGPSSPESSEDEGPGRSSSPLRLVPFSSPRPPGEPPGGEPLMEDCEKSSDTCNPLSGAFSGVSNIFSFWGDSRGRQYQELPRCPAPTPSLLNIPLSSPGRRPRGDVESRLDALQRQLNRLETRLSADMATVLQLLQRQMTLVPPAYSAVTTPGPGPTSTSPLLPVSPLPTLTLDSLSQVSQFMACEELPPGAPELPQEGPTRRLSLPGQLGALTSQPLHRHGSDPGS

`CN(C)C(=O)CNCCc1cccc(OCCC(C)(F)F)c1.Cl` registered a logD at 0.5 h in data set [1] of 1.1. Also, the solubility (thermodynamic) at 24 h in data set [2] came to 960 µM. Also, the fraction unbound at 18 h in data set [3] turned out to be 0.62. Also, the microsomal CLint in data set [4] was 7 µL/min/mg. For the same molecule, in data set [5], the hepatocyte CLint turned out to be 34 µL/min/1e6 cells. On hERG (KCNH2), this molecule had an inhibition at 10 µM of 35%.
`CCCCCOc1cccc(CCNCC(=O)N(C)C)c1.Cl`: in data set [1], the logD at 0.5 h was 2.3. Moreover, in data set [2], the solubility (thermodynamic) at 24 h stood at 779 µM. In data set [3], this molecule came in with a fraction unbound at 18 h of 0.23. Besides, the microsomal CLint in data set [4] turned out to be 29 µL/min/mg. In data set [5], the hepatocyte CLint is 91 µL/min/1e6 cells. On hERG (KCNH2), this molecule gave an inhibition at 10 µM of 70%.
With `CN(C)C(=O)CNCCc1cccc(OCC(F)(F)C(F)(F)C(C)(F)F)c1.Cl`, the logD at 0.5 h in data set [1] came out at 2.2. In addition, the solubility (thermodynamic) at 24 h in data set [2] is 946 µM. In data set [3], the fraction unbound at 18 h is 0.25. Further, the microsomal CLint in data set [4] was 9 µL/min/mg. Further, in data set [5], the hepatocyte CLint turned out to be 64 µL/min/1e6 cells. On hERG (KCNH2), the inhibition at 10 µM turned out to be 63%.
In the case of `CCCCOc1cccc(CCNCC(=O)N(C)C)c1.Cl`, the logD at 0.5 h in data set [1] amounted to 1.8. This molecule also displayed a thermodynamic solubility at 24 h in data set [2] of 782 µM. In data set [3], the fraction unbound at 18 h came to 0.45. For the same molecule, in data set [4], the microsomal CLint stood at 13 µL/min/mg. Also, the hepatocyte CLint in data set [5] turned out to be 82 µL/min/1e6 cells. Besides, the inhibition at 10 µM against hERG (KCNH2) is 31%.
For `CN(C)C(=O)CNCCc1cccc(OCC(F)(F)C(F)(F)C(F)(F)F)c1.Cl`, the logD at 0.5 h in data set [1] came to 2.5. Also, in data set [2], the thermodynamic solubility at 24 h was determined as 952 µM. Further, the fraction unbound at 18 h in data set [3] worked out at 0.2. Moreover, the microsomal CLint in data set [4] is 8 µL/min/mg. Further, the hepatocyte CLint in data set [5] was 20 µL/min/1e6 cells. At hERG (KCNH2), this molecule yielded an inhibition at 10 µM of 57%.
In data set [2], `CN(C)C(=O)CNCCc1cccc(OCC(F)(F)C(F)(F)C(F)(F)C(F)(F)F)c1.Cl` returned a solubility (thermodynamic) at 24 h of 955 µM.
In data set [1], `CN(C)C(=O)CNCCc1cccc(OCC(F)(F)C(C)(F)F)c1.Cl` showed a logD at 0.5 h of 1.6. For the same molecule, the thermodynamic solubility at 24 h in data set [2] worked out at 929 µM. In data set [3], this molecule registered a fraction unbound at 18 h of 0.51. Besides, the microsomal CLint in data set [4] is 10 µL/min/mg. In addition, the hepatocyte CLint in data set [5] came out at 32 µL/min/1e6 cells. The molecule further showed an inhibition at 10 µM against hERG (KCNH2) of 41%.
On to `CN(C)C(=O)CNCCc1cccc(OCCCC(C)(F)F)c1.Cl`, for which the pH-dependent lipophilicity (logD) at 0.5 h in data set [1] was determined as 1.7. Besides, in data set [2], the solubility (thermodynamic) at 24 h is 1000 µM. Also, the fraction unbound at 18 h in data set [3] was 0.49. In data set [4], the microsomal CLint stood at 7 µL/min/mg. Further, the hepatocyte CLint in data set [5] is 38 µL/min/1e6 cells. At 10 µM the inhibition against hERG (KCNH2) was 45%.
